# Assay results from ChEMBL document CHEMBL4308845, “Allosteric Activation of Striatal-Enriched Protein Tyrosine Phosphatase (STEP, PTPN5) by a Fragment-like Molecule” (J Med Chem, 2019).
# Activity calls are given as the source filed them. The calls are words filed in the database; no cut-off is given here.
# T1: Tyrosine-protein phosphatase non-receptor type 5 (Homo sapiens) (UniProt P54829)
# T1 sequence (whole entry): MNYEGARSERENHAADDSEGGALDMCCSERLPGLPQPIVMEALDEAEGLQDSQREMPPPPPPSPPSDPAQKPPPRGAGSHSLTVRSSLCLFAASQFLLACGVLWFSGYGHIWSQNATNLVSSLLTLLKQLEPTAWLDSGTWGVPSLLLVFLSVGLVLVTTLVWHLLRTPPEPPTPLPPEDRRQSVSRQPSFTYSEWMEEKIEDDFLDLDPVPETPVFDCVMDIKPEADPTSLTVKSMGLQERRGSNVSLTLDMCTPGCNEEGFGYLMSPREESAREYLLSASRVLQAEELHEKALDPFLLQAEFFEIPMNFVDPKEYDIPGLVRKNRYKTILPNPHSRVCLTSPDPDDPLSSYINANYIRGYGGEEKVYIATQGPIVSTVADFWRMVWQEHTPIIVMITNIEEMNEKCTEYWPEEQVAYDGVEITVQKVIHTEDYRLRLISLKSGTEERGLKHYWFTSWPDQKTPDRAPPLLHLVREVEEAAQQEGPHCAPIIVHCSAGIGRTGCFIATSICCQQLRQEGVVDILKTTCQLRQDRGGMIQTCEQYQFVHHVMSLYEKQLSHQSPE
# B1: Tyrosine-protein phosphatase non-receptor type 5 (Homo sapiens), P54829 (protein)
# chain: MNYEGARSERENHAADDSEGGALDMCCSERLPGLPQPIVMEALDEAEGLQDSQREMPPPPPPSPPSDPAQKPPPRGAGSHSLTVRSSLCLFAASQFLLACGVLWFSGYGHIWSQNATNLVSSLLTLLKQLEPTAWLDSGTWGVPSLLLVFLSVGLVLVTTLVWHLLRTPPEPPTPLPPEDRRQSVSRQPSFTYSEWMEEKIEDDFLDLDPVPETPVFDCVMDIKPEADPTSLTVKSMGLQERRGSNVSLTLDMCTPGCNEEGFGYLMSPREESAREYLLSASRVLQAEELHEKALDPFLLQAEFFEIPMNFVDPKEYDIPGLVRKNRYKTILPNPHSRVCLTSPDPDDPLSSYINANYIRGYGGEEKVYIATQGPIVSTVADFWRMVWQEHTPIIVMITNIEEMNEKCTEYWPEEQVAYDGVEITVQKVIHTEDYRLRLISLKSGTEERGLKHYWFTSWPDQKTPDRAPPLLHLVREVEEAAQQEGPHCAPIIVHCSAGIGRTGCFIATSICCQQLRQEGVVDILKTTCQLRQDRGGMIQTCEQYQFVHHVMSLYEKQLSHQSPE
# What was measured:
# [1] = target: T1, Tyrosine-protein phosphatase non-receptor type 5 (Homo sapiens); assay: Binding affinity to human 15N-labeled STEP PTP domain (281 to 563 residues) expressed in Escherichia coli OD2 assessed as induction of chemical perturbation at 500 uM by 1H,15N TROSY NMR spectral analysis
# Method in brief: (§1)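 40 μM 15N-labelled STEP PTP domain in 20 mM Tris-d11, 100 mM NaCl, 1 mM TCEP, pH 7.4, 8% D2O, 1% DMSO-d6, 298 K. TROSY spectra used 192 transients and 64 indirect points. Binders were called by manual comparison with the protein-only reference spectrum.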
# [2] = target: Tyrosine-protein phosphatase non-receptor type 5 (Homo sapiens) (UniProt P54829); assay: Binding affinity to human 15N-labeled STEP PTP domain (281 to 563 residues) expressed in Escherichia coli OD2 assessed as induction of chemical perturbation at 2 mM by 1H,15N TROSY NMR spectral analysis; method in brief: as §1
# [3] = species on record: Homo sapiens; assay: Binding affinity to human STEP46 (197 to 565 residues) expressed in Escherichia coli BL21(DE3) at 250 uM by STD-NMR method
# Method in brief: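 Saturation was 3 s Gaussian pulse train, on-resonance −0.2 ppm, off-resonance 60 ppm. A 30 ms spin-lock suppressed protein signal, and the difference spectrum was taken.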
# [4] = species on record: Homo sapiens; assay: Binding affinity to human STEP46 (197 to 565 residues) expressed in Escherichia coli BL21(DE3) at 500 uM by SYPRO Orange dye based DSF
# Method in brief: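 Final mix was 5 μM STEP46, 25× SYPRO Orange, 500 μM fragment, 1% DMSO in 20 mM HEPES pH 7.5, 50 mM NaCl, 1 mM TCEP, in duplicate. Samples were heated 25→95 °C at 1 °C/min, read every 0.5 °C. Tm was taken from the first-derivative minimum. ΔTm ≥0.5 °C versus DMSO counted as a hit.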
# [5] = species on record: Homo sapiens; assay: Binding affinity to human STEP46 (197 to 565 residues) expressed in Escherichia coli BL21(DE3) by MST method
# [6] = compound: N=C(N)Nc1cc(C2CCNCC2)cc(C(F)(F)F)c1; assay: Activation of human STEP PTP domain (281 to 563 residues) expressed in Escherichia coli BL21(DE3) assessed as Km for substrate at 500 uM using pFyn peptide substrate after 60 mins by RapidFire MS/MS assay (reference value: 60.8 +/- 7.9 uM)
# [7] = compound: N=C(N)Nc1cc(C2CCNCC2)cc(C(F)(F)F)c1; assay: Activation of human STEP PTP domain (281 to 563 residues) expressed in Escherichia coli BL21(DE3) assessed as Kcat at 500 uM using pFyn peptide substrate after 60 mins by RapidFire MS/MS assay (reference value: 0.024 +/- 0.002 /s)
molecule,measurement,setting,value
N=C(N)Nc1cccc(C(F)(F)F)c1,Activity,[1],Active
SODIUM ORTHOVANAD,Activity,[2],Active
CC(N)Cc1cccc(C(F)(F)F)c1 (stereo not given),Activity,[1],inactive
CC(N)Cc1cc(N)cc(C(F)(F)F)c1 (stereo not given),Activity,[1],inactive
CC(N)Cc1cc(O)cc(C(F)(F)F)c1 (stereo not given),Activity,[1],> 5 mM
same,Activity,[3],Active
same,Activity,[4],Active
same,Activity,[5],Active
B1,Km,[6],65.4 µM
same,kcat,[7],0.042 s⁻¹
